Like-named read-outs stand apart in the source and are kept apart here.
Key:
A. baumannii AB5075 [1] = experiment: Broth microdilution standalone MIC; type: cell-based; details: Acinetobacter baumannii, AB5075, read-out: standalone MIC against AB5075
A. baumannii AB19606 = experiment: Broth microdilution standalone MIC; type: cell-based; details: Acinetobacter baumannii, AB19606, read-out: standalone MIC against AB19606
HepG2 cells = experiment: XTT cell viability assay with HepG2 cells; type: cell-based, human; details: for IC50: Homo sapiens; for TI: HepG2 IC50 / adjuvant concentration that reduces CLR MIC to breakpoint
Outline: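 Cytotoxicity is tested on HepG2 human hepatoma cells, using lead cyclized-linker 2-AI-benzimidazole conjugates and their parent amide analogues. IC50 is taken from dose-response curves. […] TI is not calculated for compounds without adjuvant activity.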

AB2828 = experiment: CLR potentiation, clinical isolate; type: cell-based, Acinetobacter baumannii; details: adjuvant at 10 μM
AB3927 = experiment: CLR potentiation, clinical isolate; type: cell-based, Acinetobacter baumannii; details: adjuvant at 10 μM
AB4025 = experiment: CLR potentiation, clinical isolate; type: cell-based, Acinetobacter baumannii; details: adjuvant at 10 μM
AB4027 = experiment: CLR potentiation, clinical isolate; type: cell-based, Acinetobacter baumannii; details: adjuvant at 10 μM
AB4448 = experiment: CLR potentiation, clinical isolate; type: cell-based, Acinetobacter baumannii; details: adjuvant at 10 μM
AB4878 = experiment: CLR potentiation, clinical isolate; type: cell-based, Acinetobacter baumannii; details: adjuvant at 10 μM
AB5001 = experiment: CLR potentiation, clinical isolate; type: cell-based, Acinetobacter baumannii; details: adjuvant at 10 μM
AB5256 = experiment: CLR potentiation, clinical isolate; type: cell-based, Acinetobacter baumannii; details: adjuvant at 10 μM
AB5674 = experiment: CLR potentiation, clinical isolate; type: cell-based, Acinetobacter baumannii; details: adjuvant at 10 μM
AB5711 = experiment: CLR potentiation, clinical isolate; type: cell-based, Acinetobacter baumannii; details: adjuvant at 10 μM
AB8967 = experiment: CLR potentiation, clinical isolate; type: cell-based, Acinetobacter baumannii; details: adjuvant at 10 μM
AB3560 = experiment: CLR potentiation, clinical isolate; type: cell-based, Acinetobacter baumannii; details: adjuvant at 10 μM
AB3785 = experiment: CLR potentiation, clinical isolate; type: cell-based, Acinetobacter baumannii; details: adjuvant at 10 μM
AB3806 = experiment: CLR potentiation, clinical isolate; type: cell-based, Acinetobacter baumannii; details: adjuvant at 10 μM
AB4026 = experiment: CLR potentiation, clinical isolate; type: cell-based, Acinetobacter baumannii; details: adjuvant at 10 μM
AB4052 = experiment: CLR potentiation, clinical isolate; type: cell-based, Acinetobacter baumannii; details: adjuvant at 10 μM
AB4269 = experiment: CLR potentiation, clinical isolate; type: cell-based, Acinetobacter baumannii; details: adjuvant at 10 μM
AB4490 = experiment: CLR potentiation, clinical isolate; type: cell-based, Acinetobacter baumannii; details: adjuvant at 10 μM
AB4498 = experiment: CLR potentiation, clinical isolate; type: cell-based, Acinetobacter baumannii; details: adjuvant at 10 μM
AB4556 = experiment: CLR potentiation, clinical isolate; type: cell-based, Acinetobacter baumannii; details: adjuvant at 10 μM
AB4795 = experiment: CLR potentiation, clinical isolate; type: cell-based, Acinetobacter baumannii; details: adjuvant at 10 μM
AB4857 = experiment: CLR potentiation, clinical isolate; type: cell-based, Acinetobacter baumannii; details: adjuvant at 10 μM
AB4957 = experiment: CLR potentiation, clinical isolate; type: cell-based, Acinetobacter baumannii; details: adjuvant at 10 μM
AB4991 = experiment: CLR potentiation, clinical isolate; type: cell-based, Acinetobacter baumannii; details: adjuvant at 10 μM
AB5197 = experiment: CLR potentiation, clinical isolate; type: cell-based, Acinetobacter baumannii; details: adjuvant at 10 μM
A. baumannii AB5075 [2] = experiment: Checkerboard assay colistin and compound; type: cell-based, Acinetobacter baumannii; details: COL alone
[3] = HepG2, 24 h, read-out: HepG2 IC50

`Nc1nc(-c2ccc3nc(-c4cc(Cl)cc(Cl)c4)[nH]c3c2)c[nH]1` [Compound 2] was tested, and the MIC (A. baumannii AB5075 [1]) was greater than 200 µM, the MIC (A. baumannii AB19606) was greater than 200 µM and the IC50 (HepG2 cells; HepG2, read-out: IC50 against HepG2 cells) was 69.8 µM.
`Cl.Nc1nc(-c2ccc3nc(-c4ccc(Cl)c(Cl)c4)[nH]c3c2)c[nH]1` [Compound 5] was tested, and the MIC (A. baumannii AB5075 [1]) was no less than 200 µM, the MIC (A. baumannii AB19606) was no less than 200 µM and the TI (HepG2 cells) was 9.7–9.9. For the same molecule, the IC50 (HepG2 cells; [3]) was 73.5 ± 1.1 µM, the “CLR MIC fold reduction” value (AB2828) was 8 fold and the “CLR MIC fold reduction” value (AB3927) was 16 fold. For the same molecule, the “CLR MIC fold reduction” value (AB4025) was 16 fold, the “CLR MIC fold reduction” value (AB4027) was 16 fold and the “CLR MIC fold reduction” value (AB4448) was 16 fold. The “CLR MIC fold reduction” value (AB4878) was 16 fold, the “CLR MIC fold reduction” value (AB5001) was 16 fold and the “CLR MIC fold reduction” value (AB5256) was 512 fold. The “CLR MIC fold reduction” value (AB5674) was 64 fold, the “CLR MIC fold reduction” value (AB5711) was 16 fold and the “CLR MIC fold reduction” value (AB8967) was 32 fold. For the same molecule, the “CLR MIC fold reduction” value (AB3560) was 4 fold, the “CLR MIC fold reduction” value (AB3785) was 64 fold and the “CLR MIC fold reduction” value (AB3806) was 4 [4] fold. The “CLR MIC fold reduction” value (AB4026) was 32 fold, the “CLR MIC fold reduction” value (AB4052) was 16 fold and the “CLR MIC fold reduction” value (AB4269) was 32 fold. The “CLR MIC fold reduction” value (AB4490) was 4 fold, the “CLR MIC fold reduction” value (AB4498) was 8 [8] fold and the “CLR MIC fold reduction” value (AB4556) was 4 [4] fold. For the same molecule, the “CLR MIC fold reduction” value (AB4795) was 8 fold, the “CLR MIC fold reduction” value (AB4857) was 4 fold and the “CLR MIC fold reduction” value (AB4957) was 4 fold. For the same molecule, the “CLR MIC fold reduction” value (AB4991) was 8 fold and the “CLR MIC fold reduction” value (AB5197) was 8 [8] fold.
`Nc1nc(-c2ccc3nc(-c4cc(Cl)c(Cl)c(Cl)c4)[nH]c3c2)c[nH]1` [Compound 6] gave an MIC (A. baumannii AB5075 [1]) of no less than 200 µM and an MIC (A. baumannii AB19606) of no less than 200 µM.
Molecule `Nc1nc(-c2ccc3nc(-c4ccc(Cl)cc4)[nH]c3c2)c[nH]1` [Compound 7] has an MIC (A. baumannii AB5075 [1]) of no less than 200 µM and an MIC (A. baumannii AB19606) of no less than 200 µM.
`Nc1nc(-c2ccc3nc(-c4cccc(Cl)c4)[nH]c3c2)c[nH]1` [Compound 8] was tested, and the MIC (A. baumannii AB5075 [1]) was no less than 200 µM and the MIC (A. baumannii AB19606) was no less than 200 µM.
`Nc1nc(-c2ccc3nc(-c4ccccc4Cl)[nH]c3c2)c[nH]1` [Compound 9] gave an MIC (A. baumannii AB5075 [1]) of no less than 200 µM and an MIC (A. baumannii AB19606) of no less than 200 µM.
With `Nc1nc(-c2ccc3nc(-c4cccc(Cl)c4Cl)[nH]c3c2)c[nH]1` [Compound 10] the MIC (A. baumannii AB5075 [1]) was no less than 200 µM and the MIC (A. baumannii AB19606) was no less than 200 µM.
Molecule `Nc1nc(-c2ccc3nc(-c4ccc(Cl)cc4Cl)[nH]c3c2)c[nH]1` [Compound 11] has an MIC (A. baumannii AB5075 [1]) of no less than 200 µM and an MIC (A. baumannii AB19606) of no less than 200 µM.
In the case of `Nc1nc(-c2ccc3nc(-c4cc(Cl)ccc4Cl)[nH]c3c2)c[nH]1` [Compound 12], the MIC (A. baumannii AB5075 [1]) is reported as no less than 200 µM and the MIC (A. baumannii AB19606) is reported as no less than 200 µM.
With `COc1cc(OC)cc(-c2nc3ccc(-c4c[nH]c(N)n4)cc3[nH]2)c1` [Compound 15] the MIC (A. baumannii AB5075 [1]) was no less than 200 µM and the MIC (A. baumannii AB19606) was no less than 200 µM.
With `Cc1cc(C)cc(-c2nc3ccc(-c4c[nH]c(N)n4)cc3[nH]2)c1` [Compound 16] the MIC (A. baumannii AB5075 [1]) was no less than 200 µM and the MIC (A. baumannii AB19606) was no less than 200 µM.
In the case of `Cc1ccc(-c2nc3ccc(-c4c[nH]c(N)n4)cc3[nH]2)cc1C` [Compound 17], the MIC (A. baumannii AB5075 [1]) is reported as no less than 200 µM and the MIC (A. baumannii AB19606) is reported as no less than 200 µM.
`Cl.Nc1nc(-c2ccc3nc(-c4ccc(Cl)c(C(F)(F)F)c4)[nH]c3c2)c[nH]1` [Compound 25] was tested, and the MIC (A. baumannii AB5075 [1]) was 50 µM, the MIC (A. baumannii AB19606) was 50 µM and the TI (HepG2 cells) was 18.7–19.0. For the same molecule, the IC50 (HepG2 cells; [3]) was 141.6 ± 1.1 µM, the “CLR MIC fold reduction” value (AB2828) was 16 fold and the “CLR MIC fold reduction” value (AB3927) was 128 fold. For the same molecule, the “CLR MIC fold reduction” value (AB4025) was 16 fold, the “CLR MIC fold reduction” value (AB4027) was 32 fold and the “CLR MIC fold reduction” value (AB4448) was 32 fold. For the same molecule, the “CLR MIC fold reduction” value (AB4878) was 32 fold, the “CLR MIC fold reduction” value (AB5001) was 32 fold and the “CLR MIC fold reduction” value (AB5256) was 128 fold. For the same molecule, the “CLR MIC fold reduction” value (AB5674) was 128 fold, the “CLR MIC fold reduction” value (AB5711) was 64 fold and the “CLR MIC fold reduction” value (AB8967) was 64 fold. For the same molecule, the “CLR MIC fold reduction” value (AB3560) was 16 fold, the “CLR MIC fold reduction” value (AB3785) was 32 fold and the “CLR MIC fold reduction” value (AB3806) was 32 fold. The “CLR MIC fold reduction” value (AB4026) was 32 fold, the “CLR MIC fold reduction” value (AB4052) was 4 fold and the “CLR MIC fold reduction” value (AB4269) was 2 fold. For the same molecule, the “CLR MIC fold reduction” value (AB4490) was 64 fold, the “CLR MIC fold reduction” value (AB4498) was 8 [8] fold and the “CLR MIC fold reduction” value (AB4556) was 8 fold. For the same molecule, the “CLR MIC fold reduction” value (AB4795) was 16 fold, the “CLR MIC fold reduction” value (AB4857) was 16 fold and the “CLR MIC fold reduction” value (AB4957) was 2 fold. For the same molecule, the “CLR MIC fold reduction” value (AB4991) was 32 fold and the “CLR MIC fold reduction” value (AB5197) was 32 fold.
For colistin, the “COL MIC against AB5075” value (A. baumannii AB5075 [2]) was 1 µg/mL.

— paper PMC12366125 (ACS Medicinal Chemistry Letters, 2025)
